# How the values were obtained:
# Acetyl-CoA carboxylase 1 [1] = molecular target: T1, Acetyl-CoA carboxylase 1 (Homo sapiens, UniProt Q13085); test: Inhibition of recombinant human C-terminal His-tagged ACC1 (1 to 2383 residues) expressed in baculovirus infected Sf9 insect cells at 5 uM preincubated for 15 mins followed by substrate addition and measured after 60 mins by ADP-glo luminescence assay relative to control
# Acetyl-CoA carboxylase 1 [2] = molecular target: T1, Acetyl-CoA carboxylase 1; test: Inhibition of recombinant human C-terminal His-tagged ACC1 (1 to 2383 residues) expressed in baculovirus infected Sf9 insect cells at 0.1 uM preincubated for 15 mins followed by substrate addition and measured after 60 mins by ADP-glo luminescence assay relative to control
# Acetyl-CoA carboxylase 1 [3] = molecular target: T1, Acetyl-CoA carboxylase 1; test: Inhibition of recombinant human C-terminal His-tagged ACC1 (1 to 2383 residues) expressed in baculovirus infected Sf9 insect cells preincubated for 15 mins followed by substrate addition and measured after 60 mins by ADP-glo luminescence assay
# Procedure, shortened: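 Recombinant ACC1 in assay buffer preincubated with inhibitor in DMSO for 15 min at room temperature. Reaction started with substrate mixture and run 60 min at room temperature. Stopped with ADP-Glo reagent for 40 min, then detection reagent for 40 min to convert ADP to ATP, read by luminescence. Mean of two independent experiments.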
# A549 = test: Antiproliferative activity against human A549 cells assessed as cell growth inhibition after 72 hrs by MTT assay; format: functional, cell-based; settings: A549, 72 h
# Procedure, shortened: (§1)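 HepG2, A549 or MDA-MB-231 cells grown in DMEM with 10% FBS and penicillin/streptomycin at 37 °C, 5% CO2. Seeded at 3×10^3 per well, left 24 h, then exposed to a range of concentrations for 72 h. MTT added for 4 h, formazan dissolved in DMSO, absorbance read at 550 nm. Mean ± SD, n=3.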
# HepG2 = test: Antiproliferative activity against human HepG2 cells assessed as cell growth inhibition after 72 hrs by MTT assay; format: functional, cell-based; settings: HepG2, 72 h; procedure, shortened: as §1
# MDA-MB-231 = test: Antiproliferative activity against human MDA-MB-231 cells assessed as cell growth inhibition after 72 hrs by MTT assay; format: functional, cell-based; settings: MDA-MB-231, 72 h; procedure, shortened: as §1
# [4] = Cytotoxicity against HUVEC assessed as cell viability at 100 uM after 72 hrs by MTT assay relative to control; format: cell-based; settings: human, HUVEC cells, read-out: Activity
# Procedure, shortened: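 HUVEC kept in RPMI 1640 with 10% FBS at 37 °C, 5% CO2. Seeded at 3×10^3 per well and treated at 100 µM for 72 h after 24 h attachment. Viability by MTT with absorbance at 550 nm, as percent of control. Mean ± SD, n=3.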
inhibition (Acetyl-CoA carboxylase 1 [1]),inhibition (Acetyl-CoA carboxylase 1 [2]),IC50 (Acetyl-CoA carboxylase 1 [3]),IC50 (A549),IC50 (HepG2),IC50 (MDA-MB-231),Compound,"viability at 72 h, 100 µM [4]"
93.9%,38.4%,> 100 nM,> 10 µM,> 10000 nM,> 10 µM,CCOc1cc(C(=O)N2CCC3(CC2)CC(=O)c2nn(C(C)(C)C)cc2O3)c2ccccc2n1,96.1%
101%,90.5%,6 nM,1.94 µM,2110 nM,> 10 µM,CC(C)(C)n1cc2c(n1)C(=O)CC1(CCN(C(=O)c3cc(-c4ccccc4)nc4ccccc34)CC1)O2,97.3%
–,–,4.34 nM,–,–,–,COc1ccccc1[C@H](Cn1c(=O)n(C(C)(C)C(=O)O)c(=O)c2c(C)c(-c3ncco3)sc21)OC1CCOCC1 [FIRSOCOSTAT],–
97.4%,52.8%,> 20 nM,> 10 µM,9550 nM,8.13 µM,CN1CCN(c2cc(C(=O)N3CCC4(CC3)CC(=O)c3nn(C(C)(C)C)cc3O4)c3ccccc3n2)CC1,93.5%
103%,84%,13.8 nM,7.72 µM,1500 nM,8.1 µM,CC(C)(C)n1cc2c(n1)C(=O)CC1(CCN(C(=O)c3cc(-c4ccccn4)nc4ccccc34)CC1)O2,104%
93.6%,55%,> 20 nM,> 10 µM,9480 nM,4.86 µM,Cc1cc(C(=O)N2CCC3(CC2)CC(=O)c2nn(C(C)(C)C)cc2O3)c2ccccc2n1,101%
95.5%,41.8%,> 100 nM,1.88 µM,> 10000 nM,> 10 µM,Cc1ccccc1-c1cc(C(=O)N2CCC3(CC2)CC(=O)c2nn(C(C)(C)C)cc2O3)c2ccccc2n1,38.6%
101%,94.1%,1.29 nM,0.97 µM,630 nM,4.96 µM,CC(C)(C)n1cc2c(n1)C(=O)CC1(CCN(C(=O)c3cc(-c4ccc(N)cc4)nc4ccccc34)CC1)O2,84.8%
97.7%,56.9%,> 20 nM,> 10 µM,4570 nM,3.18 µM,CC(C)(C)n1cc2c(n1)C(=O)CC1(CCN(C(=O)c3cc(N4CCOCC4)nc4ccccc34)CC1)O2,34.4%
102%,95.6%,3.57 nM,2.03 µM,1560 nM,7.13 µM,COc1ccc(-c2cc(C(=O)N3CCC4(CC3)CC(=O)c3nn(C(C)(C)C)cc3O4)c3ccccc3n2)cc1OC,93.7%
99.6%,96.4%,2.72 nM,1.15 µM,1730 nM,> 10 µM,CN(C)c1ccc(-c2cc(C(=O)N3CCC4(CC3)CC(=O)c3nn(C(C)(C)C)cc3O4)c3ccccc3n2)cc1,91.3%
102%,93.2%,5.67 nM,9.3 µM,820 nM,> 10 µM,CC(C)(C)n1cc2c(n1)C(=O)CC1(CCN(C(=O)c3cc(-c4ccc(Br)cc4)nc4ccccc34)CC1)O2,84.1%
96.7%,59.1%,> 20 nM,7.17 µM,4720 nM,9.22 µM,CC(C)(C)n1cc2c(n1)C(=O)CC1(CCN(C(=O)c3cc(Cl)nc4ccccc34)CC1)O2,99.3%
93.8%,36.7%,> 100 nM,> 10 µM,> 10000 nM,> 10 µM,COc1cc(C(=O)N2CCC3(CC2)CC(=O)c2nn(C(C)(C)C)cc2O3)c2ccccc2n1,98.6%
101%,82.5%,–,3.52 µM,1880 nM,5.93 µM,CC(C)(C)n1cc2c(n1)C(=O)CC1(CCN(C(=O)c3ccc4[nH]ncc4c3)CC1)O2,101%
94.4%,43.6%,> 100 nM,2.18 µM,> 10000 nM,> 10 µM,CC(C)(C)n1cc2c(n1)C(=O)CC1(CCN(C(=O)c3cc(-c4ccccc4Cl)nc4ccccc34)CC1)O2,103%
104%,93.2%,6.09 nM,2.33 µM,630 nM,> 10 µM,CC(C)(C)n1cc2c(n1)C(=O)CC1(CCN(C(=O)c3cc(-c4ccc(Cl)cc4)nc4ccccc34)CC1)O2,87.3%
101%,93.8%,2.22 nM,5.3 µM,1440 nM,> 10 µM,Cc1ccc(-c2cc(C(=O)N3CCC4(CC3)CC(=O)c3nn(C(C)(C)C)cc3O4)c3ccccc3n2)cc1,49.6%
99.4%,68%,> 20 nM,> 10 µM,3150 nM,> 10 µM,CC(C)Oc1cc(C(=O)N2CCC3(CC2)CC(=O)c2nn(C(C)(C)C)cc2O3)c2ccccc2n1,102%
101%,94.8%,3.18 nM,3.74 µM,2780 nM,> 10 µM,COc1ccc(-c2cc(C(=O)N3CCC4(CC3)CC(=O)c3nn(C(C)(C)C)cc3O4)c3ccccc3n2)cc1,102%
97.6%,59.6%,> 20 nM,> 10 µM,8570 nM,4.2 µM,CC(C)(C)n1cc2c(n1)C(=O)CC1(CCN(C(=O)c3cc(N4CCNCC4)nc4ccccc34)CC1)O2,102%
100%,87.3%,9.4 nM,5.77 µM,2930 nM,> 10 µM,CC(C)(C)n1cc2c(n1)C(=O)CC1(CCN(C(=O)c3cc(-c4ccc(F)cc4)nc4ccccc34)CC1)O2,98.7%

Compound,inhibition (Acetyl-CoA carboxylase 1 [1]),inhibition (Acetyl-CoA carboxylase 1 [2]),IC50 (Acetyl-CoA carboxylase 1 [3]),IC50 (A549),IC50 (HepG2),IC50 (MDA-MB-231),"viability at 72 h, 100 µM [4]"
COc1cccc2c1C(=O)c1c(O)c3c(c(O)c1C2=O)C[C@@](O)(C(=O)CO)C[C@@H]3O[C@H]1C[C@H](N)[C@H](O)[C@H](C)O1 [DOXORUBICIN],–,–,–,0.59 µM,690 nM,–,14.4%

# — ChEMBL document CHEMBL4732112, “Synthesis and in vitro evaluation of novel spiroketopyrazoles as acetyl-CoA carboxylase inhibitors and potential antitumor agents” (Eur J Med Chem, 2021)
